Results taken from ChEMBL document CHEMBL1127858, “Synthesis and evaluation of the anti-HIV activity of aza and deaza analogues of isoddA and their phosphates as prodrugs” (J Med Chem, 1994).

Legend:
MT4 [1] = assay: Effective concentration required to achieve 50% protection of MT-4 cells against cytopathic effect of HIV-2 (8 days); assay type: functional, cell-based; conditions: Homo sapiens, MT4, 192 h
Procedure, shortened: (§1)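 MT-4 cells (1 × 10⁴ per well, RPMI with 10% FCS) with various compound concentrations, infected with 100 CCID50 of HIV-2 CBL 20 from persistently infected CEM supernatant. Viable cells read by MTT. EC50 is the dose giving 50% protection from virus cytopathicity. Mean of three independent experiments.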

MT4 [2] = assay: Concentration required to reduce the viability of mock-infected MT-4 cells by 50% (4 days); assay type: functional; conditions: Homo sapiens, MT4, 96 h
Procedure, shortened: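 Mock-infected MT-4 cells (1 × 10⁴ per well) in RPMI with 10% FCS, exposed to a range of compound concentrations and incubated 4 days at 37 °C. Viable cells counted by MTT. CC50 is the dose cutting viability by 50%. Mean of three independent experiments. Cultures were checked periodically for mycoplasma.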

MT4 [3] = assay: Effective concentration required to achieve 50% protection of MT-4 cells against cytopathic effect of HIV-1 (4 days); assay type: functional, cell-based; conditions: Homo sapiens, MT4, 96 h
Procedure, shortened: as §1, with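 “HIV-1 IIIB” for “HIV-2 CBL 20”, “H9/IIIB” for “CEM”, “After 4 days at 37 °C, viable” for “Viable”, “experiments. Cytotoxicity run in parallel.” for “experiments.”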

[4] = Ratio of CC50 value that of EC50 value(HIV-1); assay type: functional
Procedure, shortened: (§2)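 Selectivity index as the CC50/EC50 ratio. CC50 comes from mock-infected MT-4 viability by MTT. EC50 comes from MTT-measured protection of MT-4 cells infected with 100 CCID50 of HIV-1 IIIB or HIV-2 CBL 20. Data are means of three experiments.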

[5] = Ratio of CC50 value that of EC50 value(HIV-2); assay type: functional; procedure, shortened: as §2

SMILES	EC50 (MT4 [1]) [µM]	CC50 (MT4 [2]) [µM]	EC50 (MT4 [3]) [µM]	Ratio [4]	Ratio [5]
Nc1ccnc2c1ncn2C1COC(COP(=O)(OCC(Cl)(Cl)Cl)OCC(Cl)(Cl)Cl)C1 (configuration not stated)	> 100	> 100	> 100		
Nc1nccc2c1nnn2C1COC(CO)C1 (configuration not stated)	> 425	> 425	> 425		
Nc1ncnc2c1nnn2C1COC(COP(=O)(OCC(Cl)(Cl)Cl)OCC(Cl)(Cl)Cl)C1 (configuration not stated)	> 92	92	> 92		
Nc1ncnc2c1ncn2C1COC(COP(=O)(OCC(Cl)(Cl)Cl)OCC(Cl)(Cl)Cl)C1 (configuration not stated)	> 173	≥ 173	87	> 2	
Cc1cn([C@H]2C[C@H](N=[N+]=[N-])[C@@H](CO)O2)c(=O)[nH]c1=O [ZIDOVUDINE]	0.04	> 80	0.01		
Nc1ncnc2c1ncn2[C@H]1CO[C@@H](CO)C1	32	> 425	21	> 20	> 13
COC(=O)C(C)NP(=O)(OCC1CC(n2nnc3c(N)ncnc32)CO1)Oc1ccccc1 (configuration not stated)	105	146	17	8.5	1.4
COC(=O)C(C)NP(=O)(OCC1CC(n2cnc3c(N)ncnc32)CO1)Oc1ccccc1 (configuration not stated)	0.04	2.9	0.06	48	65
O=c1[nH]cnc2c1ncn2[C@H]1CC[C@@H](CO)O1 [DIDANOSINE]	11	> 425	10	> 42	> 38
Nc1ccnc2c1nnn2C1COC(COP(=O)(OCC(Cl)(Cl)Cl)OCC(Cl)(Cl)Cl)C1 (configuration not stated)	> 100	> 100	> 100		
Nc1ccnc2c1nnn2C1COC(CO)C1 (configuration not stated)	> 425	> 425	> 425		
Nc1nccc2c1ncn2C1COC(COP(=O)(OCC(Cl)(Cl)Cl)OCC(Cl)(Cl)Cl)C1 (configuration not stated)	> 34	34	> 34		
Nc1nccc2c1nnn2C1COC(COP(=O)(OCC(Cl)(Cl)Cl)OCC(Cl)(Cl)Cl)C1 (configuration not stated)	> 173	> 173	> 173		
Nc1nccc2c1ncn2C1COC(CO)C1 (configuration not stated)	> 425	> 425	> 425		
Nc1ccnc2c1ncn2C1COC(CO)C1 (configuration not stated)	> 425	> 425	> 425		
Nc1ncnc2c1nnn2C1COC(CO)C1 (configuration not stated)	> 425	> 425	> 425		
